Source: PubChem BioAssay (Broad Institute)
CFTR F508del cor: F508del CFTR correction, initial screen, CFBE line, single point; CFBE cells, YFP halide quenching; stimulated with forskolin plus potentiator P3; % fluorescence drop versus neutral controls; activity (quench increase), % at 7.58 µM; actives 0.36% (n = 350,000); AID 720511, 2013;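 active = mean added fluorescence quench of at least 8% versus neutral control, with both replicates also reaching 8%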;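 also: cells transiently co-express mutant CFTR-F508del with the halide-sensitive YFP; corrector assay measuring rescue of mutant channel to the surface after 24 h compound exposure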
E-sel inducer: E-selectin induction in HUVECs, primary screen, imaging, HUVEC, immunofluorescence imaging, single point; P16581; normalized: neutral wells 0, TNF-alpha wells 100; activation, % at 7.58 µM; actives 0.37% (n = 260,000); AID 686992, 2013;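 active = mean E-selectin-positive cell signal at least 10% of the positive control, reached in at least 60% of replicates, without over 20% cell loss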
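Read-out: % PE-positive cells | Test system: HUVEC | Doses: One compound dose added by pin transfer | Buffer or medium: EGM-2 over gelatin coat | Signal: Immunofluorescence imaging | Benchmarks: TNF-alpha, DMSO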
S100A4 inh HTS: inhibitors of S100A4-myosin IIA peptide binding, primary screen, biochemical, fluorescence polarization, TAMRA-MyoIIA peptide. Protein S100-A4 (Homo sapiens), P26447. inhibition, % at 10.7 µM. actives 0.14% (n = 360,000);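 active = mean inhibition of at least 70% across replicates, with every replicate also reaching that level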
Target sequence (P26447 whole entry, looked up): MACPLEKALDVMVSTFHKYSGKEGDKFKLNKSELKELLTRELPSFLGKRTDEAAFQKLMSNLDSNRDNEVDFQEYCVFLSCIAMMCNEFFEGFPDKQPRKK
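Assay system: human S100A4 monomer with TAMRA-labelled myosin IIA peptide / Buffer or medium: Calcium-containing HEPES buffer, pH 7.2 / Reagent: TAMRA-labelled myosin IIA heavy-chain peptide probe, 5 nM / Compound: one dose per compound / Timing: polarization read 5 min after assay mix addition, stable 5–60 min / Benchmarks: neutral control DMSO, positive control TFP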
HIV Env fusion: inhibitors of HIV-1 Env-driven cell-cell fusion, primary screen, HeLa-JRFL effector, CEM21 target cells, luciferase | inhibition, % at 12.3 µM | actives 1.1% (n = 360,000) | AID 651610, 2012;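 active = mean replicate inhibition score of at least 50 and every replicate individually at or above 50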;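 also: 0% = plate neutral controls and 100% = maraviroc near 300 nM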
FGF22 binding-1: binders of human FGF22 protein, primary screen, FGF22 synaptogenesis inhibitor project, biophysical, thermal shift, single point. Fibroblast growth factor 22 (Homo sapiens), Q9HCT0. recombinant FGF22 thermal shift, SYPRO orange fluorescence; percent of sucrose octasulfate shift, DMSO zero. activity (Tm shift, normalised), % at 9.99 µM. actives 1.5% (n = 340,000). AID 651658, 2012;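 active = mean Tm shift, scaled 0 neutral to 100 positive control, at about 1.3% or above, every replicate too, limit read from the data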
Target sequence (Q9HCT0 whole entry, looked up): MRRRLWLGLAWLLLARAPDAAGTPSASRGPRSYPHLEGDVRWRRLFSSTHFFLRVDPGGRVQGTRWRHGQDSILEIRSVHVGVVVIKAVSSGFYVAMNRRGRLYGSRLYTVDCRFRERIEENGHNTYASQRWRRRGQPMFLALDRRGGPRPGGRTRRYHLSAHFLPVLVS
FGF22 binding-2: binders of human FGF22 protein, dose response, FGF22 synaptogenesis inhibitor project, biophysical, thermal shift, cherry-pick retest; recombinant FGF22 thermal shift, SYPRO orange fluorescence; actives 2% (n = 1,000); AID 720646, 2013; thermal shift activity, °C (ΔTm) at 38 µM; shares compounds with FGF22 binding-1;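 active = fitted rise in melting shift crosses a set limit at or below the top valid dose tested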
FGF22 TSA DP: binders of human FGF22 protein, dose response, FGF22 synaptogenesis inhibitor project, biophysical, thermal shift, dry powder; Thermal shift assay, SYPRO orange, melting temperature shift; shares compounds with FGF22 binding-1; Tm shift (activity), % at 38 µM; 50 tested, under 10 active; AID 743017, 2013;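 active = compounds whose fitted dose curve of melting temperature shift rises past a set threshold within the tested doses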
TSA no protein: compound-only thermal shift signal without protein, dose response, artefact control for FGF22 binder project, biochemical, cherry-picked samples, RT-PCR instrument; shares compounds with FGF22 binding-1; compound-only SYPRO orange thermal shift counter-screen, no protein; AC50, µM (highest dose often 38 µM); actives 2% (n = 1,000); AID 743019, 2013;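 active = rising signal whose fitted curve reaches the 0.54 level within the top valid dose, showing a melting point, actives reach about 13 µM in these data; inactive = the rest, including activity in the opposite direction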; also: value is where the raw curve crosses a fixed level and not half-maximal
The depositor's hits bear a star; i = inactive; . = not tested or not shown; [ ] = dose if it differs, or a comment. An excerpt weighted towards active compounds, which were near 2.7% of everything screened.

SMILES	CFTR F508del cor	E-sel inducer	S100A4 inh HTS	HIV Env fusion	FGF22 binding-1	FGF22 binding-2	TSA no protein	others
CCc1cc(-c2[nH]ncc2-c2ccc3c(c2)OCCO3)c(O)cc1O	.	.	.	.	.	.	.	FGF22 TSA DP=0
CCCNC(=O)N1CCC2(CC1)CN(C(=O)CN1CCOCC1)[C@@H](CO)c1[nH]c3cc(OC)ccc3c12	1	0	-14	-8[16.7 µM]	0	.	.
C[C@H]1CN([C@@H](C)CO)C(=O)c2cc(-c3ccncc3)cnc2O[C@H]1CN(C)C(=O)C1CCC1	2	0	.	4[16.7 µM]	.	.	.
C[C@@H]1CN([C@@H](C)CO)C(=O)CCCn2nncc2CO[C@H]1CN(C)Cc1ccccc1C(=O)O	-1	0	6	.	1.3*	-0.096[42 µM]	i
COc1ccc(NC(=O)N(C)C[C@H]2Oc3ccc(NC(=O)NC(C)C)cc3C(=O)N([C@@H](C)CO)C[C@H]2C)cc1	0	0	-9	.	0	.	.
CC1(C(=O)NS(=O)(=O)c2cccc(Cl)c2)CCN1C(=O)Cc1ccc(-c2ccccc2)cc1 (stereo not given)	-2	0	-23	19	1.9*	0.083	i
CO[C@@H]1CN(C)C(=O)c2cc(NS(=O)(=O)c3ccccc3)ccc2OC[C@H](C)NC[C@@H]1C	1	0	8	.	-1	.	.
O=[N+]([O-])c1ccc2nc(-c3ccc(Cl)cc3)[nH]c2c1	3	.	-6	-103	1.8*	0.059	i
Cc1cc(N2CCCCC2)nc(N2CCOCC2)n1	.	0	.	14	.	.	.
O=S1(=O)N=C(N(Cc2cccs2)c2ccc(O)cc2)c2ccccc21	-2	.	-6	10	1.4*	.	i	FGF22 TSA DP=0
COCC(=O)N1CC2(C1)[C@H](c1ccccc1)[C@@H](CO)N2C(=O)NC1CCCC1	-4	0	-4	.	1.3*	0.018	i
CCCNC(=O)N1[C@@H]2CN(C(=O)c3ccccc3)c3ccccc3[C@@H]2[C@@H]1CO	2	1	.	.	1.8*	0.23[42 µM]	i
O=C(C1CCC1)N1CCCCN2[C@@H](CO)[C@@H](c3ccc(-c4cccc(F)c4)cc3)[C@@H]2C1	1	.	33	.	0	.	.
CN(C)c1ccc2c(c1)[C@H]1C[C@H](CC(=O)O)O[C@@H](CO)[C@H]1O2	-1	0	-3	-8[16.7 µM]	0	.	.
C[C@@H]1CN([C@H](C)CO)C(=O)c2cc(C#CC3(O)CCCC3)cnc2O[C@H]1CN(C)C(=O)CC1CC1	1	-1	11	-19[16.7 µM]	0	.	.
Cc1ccc(S(=O)(=O)N2c3ccccc3-c3c(ssc3=S)C2(C)C)cc1	-2	.	-7	50	0	.	.
Cc1ccc(S(=O)(=O)N2C[C@@H](O)COC[C@@H]3O[C@@H](CC(=O)NCc4ccc(Cl)c(Cl)c4)CC[C@H]32)cc1	3	0	5	.	1.4*	0.1[42 µM]	i	FGF22 TSA DP=0
Cc1c(NC(=O)CN2C(=O)c3ccc([N+](=O)[O-])cc3C2=O)c(=O)n(-c2ccccc2)n1C	1	.	6	1	0	.	.
CC[C@H](C)[C@H](NC(N)=O)C(=O)Nc1ccc(OC)c(Cl)c1	1	7	-5	0	0	.	.
NC(=O)c1ccsc1NC(=O)COC(=O)CCCOc1ccccc1	0	0	-13	7	1.9*	0.12	i
